Results reported in ChEMBL document CHEMBL1944596, “7,8-dichloro-1-oxo-β-carbolines as a versatile scaffold for the development of potent and selective kinase inhibitors with unusual binding modes” (J Med Chem, 2012).
Calls of active or inactive are those of the source.

Columns and labels:
[1] = molecular target: Dual specificity protein kinase CLK1 (Homo sapiens) (UniProt P49759); test: Binding affinity to CLK1 assessed as change in thermal denaturation at 10 uM by thermal stability shift assay
How it was run: (§1)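 Each compound was screened across a kinase panel by thermal stability shift assay. The read-out was the shift in protein melting temperature (ΔTm, in °C) relative to the unliganded kinase. A ΔTm of 4.0 °C served as the hit cutoff.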

[2] = molecular target: Ribosomal protein S6 kinase alpha-1 (Homo sapiens) (UniProt Q15418); test: Binding affinity to RSK1 assessed as change in thermal denaturation at 10 uM by thermal stability shift assay
[3] = molecular target: T1, Serine/threonine-protein kinase haspin (Homo sapiens) (UniProt Q8TF76); test: Binding affinity to Haspin assessed as change in thermal denaturation at 10 uM by thermal stability shift assay; how it was run: as §1
T1 sequence (whole entry): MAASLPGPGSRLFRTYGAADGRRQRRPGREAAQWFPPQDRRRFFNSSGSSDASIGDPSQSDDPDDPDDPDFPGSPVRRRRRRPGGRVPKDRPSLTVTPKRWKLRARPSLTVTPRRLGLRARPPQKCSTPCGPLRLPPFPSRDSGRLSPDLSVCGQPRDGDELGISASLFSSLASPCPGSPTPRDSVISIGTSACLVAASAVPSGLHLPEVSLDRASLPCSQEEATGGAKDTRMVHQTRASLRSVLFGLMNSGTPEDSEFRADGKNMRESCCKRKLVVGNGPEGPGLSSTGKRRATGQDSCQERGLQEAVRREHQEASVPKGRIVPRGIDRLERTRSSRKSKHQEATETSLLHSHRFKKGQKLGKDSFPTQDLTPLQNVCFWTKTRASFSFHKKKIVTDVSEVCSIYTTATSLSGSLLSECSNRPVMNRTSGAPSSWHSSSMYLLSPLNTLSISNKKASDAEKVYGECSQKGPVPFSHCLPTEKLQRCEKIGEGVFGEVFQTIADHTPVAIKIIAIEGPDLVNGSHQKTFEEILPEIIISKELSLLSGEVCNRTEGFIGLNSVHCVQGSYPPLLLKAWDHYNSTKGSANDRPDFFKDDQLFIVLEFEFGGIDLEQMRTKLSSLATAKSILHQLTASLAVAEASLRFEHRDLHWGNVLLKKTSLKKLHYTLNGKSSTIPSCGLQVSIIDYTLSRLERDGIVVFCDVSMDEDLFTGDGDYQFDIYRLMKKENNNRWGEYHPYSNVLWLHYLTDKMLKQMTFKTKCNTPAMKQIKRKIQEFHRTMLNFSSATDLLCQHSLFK

[4] = molecular target: Serine/threonine-protein kinase 33 (Homo sapiens) (UniProt Q9BYT3); test: Binding affinity to STK33 assessed as change in thermal denaturation at 10 uM by thermal stability shift assay; how it was run: as §1
[5] = molecular target: Serine/threonine-protein kinase pim-2 (Homo sapiens, UniProt Q9P1W9); test: Binding affinity to PIM2 assessed as change in thermal denaturation at 10 uM by thermal stability shift assay; how it was run: as §1
[6] = molecular target: T2, Cyclin-G-associated kinase (Homo sapiens) (UniProt O14976); test: Binding affinity to GAK assessed as change in thermal denaturation at 10 uM by thermal stability shift assay; how it was run: as §1
T2 sequence (whole entry): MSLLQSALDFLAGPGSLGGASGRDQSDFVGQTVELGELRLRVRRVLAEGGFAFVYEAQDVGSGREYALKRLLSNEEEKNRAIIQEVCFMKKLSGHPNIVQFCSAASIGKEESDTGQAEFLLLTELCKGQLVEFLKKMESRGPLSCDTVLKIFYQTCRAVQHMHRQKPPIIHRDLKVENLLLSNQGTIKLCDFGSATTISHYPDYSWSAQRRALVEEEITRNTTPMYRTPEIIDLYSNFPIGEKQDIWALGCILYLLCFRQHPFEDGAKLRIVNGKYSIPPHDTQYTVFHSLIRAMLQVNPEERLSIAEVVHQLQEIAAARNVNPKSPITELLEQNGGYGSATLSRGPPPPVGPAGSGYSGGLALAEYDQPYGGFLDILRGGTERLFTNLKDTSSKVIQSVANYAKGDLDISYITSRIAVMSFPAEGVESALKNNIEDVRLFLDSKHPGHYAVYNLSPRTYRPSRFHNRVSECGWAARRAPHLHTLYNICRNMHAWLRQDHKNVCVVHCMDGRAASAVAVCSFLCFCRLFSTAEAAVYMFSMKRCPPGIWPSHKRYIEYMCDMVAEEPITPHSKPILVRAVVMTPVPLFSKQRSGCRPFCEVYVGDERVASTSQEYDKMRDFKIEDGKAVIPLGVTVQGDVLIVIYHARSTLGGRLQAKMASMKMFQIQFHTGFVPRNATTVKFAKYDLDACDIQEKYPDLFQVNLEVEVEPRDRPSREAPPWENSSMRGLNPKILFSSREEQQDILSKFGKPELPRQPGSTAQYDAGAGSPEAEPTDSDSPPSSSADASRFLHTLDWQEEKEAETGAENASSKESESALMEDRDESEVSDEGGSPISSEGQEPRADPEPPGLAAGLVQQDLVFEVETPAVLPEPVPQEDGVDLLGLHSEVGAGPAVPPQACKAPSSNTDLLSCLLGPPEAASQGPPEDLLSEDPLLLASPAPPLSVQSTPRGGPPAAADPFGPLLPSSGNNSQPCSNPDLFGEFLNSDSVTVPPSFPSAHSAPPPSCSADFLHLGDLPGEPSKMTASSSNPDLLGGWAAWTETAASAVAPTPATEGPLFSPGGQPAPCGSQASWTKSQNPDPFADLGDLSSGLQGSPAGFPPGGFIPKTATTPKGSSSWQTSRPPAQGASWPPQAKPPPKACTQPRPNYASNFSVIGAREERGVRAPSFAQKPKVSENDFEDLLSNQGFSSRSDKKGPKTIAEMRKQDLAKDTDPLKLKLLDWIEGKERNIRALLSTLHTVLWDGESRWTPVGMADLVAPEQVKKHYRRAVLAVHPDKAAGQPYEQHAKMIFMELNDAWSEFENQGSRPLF

[7] = molecular target: Serine/threonine-protein kinase PLK1 (Homo sapiens) (UniProt P53350); test: Binding affinity to PLK1 assessed as change in thermal denaturation at 10 uM by thermal stability shift assay; how it was run: as §1
[8] = molecular target: Platelet-derived growth factor receptor alpha (Homo sapiens) (UniProt P16234); test: Inhibition of PDGFRalpha using ATP as substrate
[9] = molecular target: Phosphatidylinositol 3-kinase catalytic subunit type 3 (Homo sapiens, UniProt Q8NEB9); test: Inhibition of VPS34 using ATP as substrate
[10] = molecular target: Phosphatidylinositol 4-kinase beta (Homo sapiens, UniProt Q9UBF8); test: Inhibition of PI4Kbeta using ATP as substrate
[11] = Growth inhibition of human SEM cells after 48 hrs by WST-1 assay; assay type: functional, cell-based
How it was run: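 Compound (0–10 μM) added to the culture medium and incubated 48 h. Proliferation and viability read by WST-1 reagent. Survival expressed as percentage of control cultures and IC50 derived by curve fitting.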

[12] = molecular target: Proto-oncogene tyrosine-protein kinase receptor Ret (Homo sapiens, UniProt P07949); test: Inhibition of RET using ATP as substrate
Chain of Proto-oncogene tyrosine-protein kinase receptor Ret (P07949 whole entry): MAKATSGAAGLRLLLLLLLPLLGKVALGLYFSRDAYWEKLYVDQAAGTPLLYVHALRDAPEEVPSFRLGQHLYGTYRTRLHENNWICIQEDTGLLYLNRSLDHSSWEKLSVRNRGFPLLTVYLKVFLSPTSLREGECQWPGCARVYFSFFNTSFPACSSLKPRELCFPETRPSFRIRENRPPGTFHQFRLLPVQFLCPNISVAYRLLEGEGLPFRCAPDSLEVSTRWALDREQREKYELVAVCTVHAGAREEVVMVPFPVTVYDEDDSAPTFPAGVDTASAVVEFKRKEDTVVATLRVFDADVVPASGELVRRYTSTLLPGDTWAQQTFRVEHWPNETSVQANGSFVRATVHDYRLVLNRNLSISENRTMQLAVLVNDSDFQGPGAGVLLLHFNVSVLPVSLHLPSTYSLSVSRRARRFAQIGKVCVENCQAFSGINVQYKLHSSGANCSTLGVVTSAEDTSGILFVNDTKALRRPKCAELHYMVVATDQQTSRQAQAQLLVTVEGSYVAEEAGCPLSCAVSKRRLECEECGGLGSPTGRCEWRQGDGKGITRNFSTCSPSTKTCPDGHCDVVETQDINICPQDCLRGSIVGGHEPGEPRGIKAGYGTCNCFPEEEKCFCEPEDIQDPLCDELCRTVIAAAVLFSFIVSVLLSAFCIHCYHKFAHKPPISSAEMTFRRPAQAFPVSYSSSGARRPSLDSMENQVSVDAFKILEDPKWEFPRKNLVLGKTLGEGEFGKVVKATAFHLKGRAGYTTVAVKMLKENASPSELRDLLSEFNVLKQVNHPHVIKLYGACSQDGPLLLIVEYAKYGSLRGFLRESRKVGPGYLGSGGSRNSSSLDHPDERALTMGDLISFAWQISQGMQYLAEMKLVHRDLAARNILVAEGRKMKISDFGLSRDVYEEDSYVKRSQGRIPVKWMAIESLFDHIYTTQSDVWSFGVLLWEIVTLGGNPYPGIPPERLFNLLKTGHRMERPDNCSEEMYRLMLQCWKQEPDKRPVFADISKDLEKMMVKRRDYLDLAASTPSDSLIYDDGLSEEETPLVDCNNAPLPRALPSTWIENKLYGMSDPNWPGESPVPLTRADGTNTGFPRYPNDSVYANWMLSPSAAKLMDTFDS

Chain of Serine/threonine-protein kinase 33 (Homo sapiens) (Q9BYT3 whole entry, looked up): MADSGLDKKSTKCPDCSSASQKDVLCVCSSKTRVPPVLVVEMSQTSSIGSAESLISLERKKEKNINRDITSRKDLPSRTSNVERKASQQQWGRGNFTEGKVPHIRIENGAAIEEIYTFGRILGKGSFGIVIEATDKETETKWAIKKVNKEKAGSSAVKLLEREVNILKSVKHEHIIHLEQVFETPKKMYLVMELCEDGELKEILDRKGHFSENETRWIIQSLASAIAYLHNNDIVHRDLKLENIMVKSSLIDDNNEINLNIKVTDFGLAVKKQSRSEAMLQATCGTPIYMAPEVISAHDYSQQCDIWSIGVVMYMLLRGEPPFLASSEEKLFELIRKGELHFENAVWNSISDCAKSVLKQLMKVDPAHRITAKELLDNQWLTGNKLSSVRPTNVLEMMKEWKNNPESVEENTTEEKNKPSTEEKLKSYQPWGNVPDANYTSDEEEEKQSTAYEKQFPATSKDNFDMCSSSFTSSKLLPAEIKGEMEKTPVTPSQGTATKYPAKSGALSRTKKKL
Chain of Serine/threonine-protein kinase pim-2 (Q9P1W9 whole entry, looked up): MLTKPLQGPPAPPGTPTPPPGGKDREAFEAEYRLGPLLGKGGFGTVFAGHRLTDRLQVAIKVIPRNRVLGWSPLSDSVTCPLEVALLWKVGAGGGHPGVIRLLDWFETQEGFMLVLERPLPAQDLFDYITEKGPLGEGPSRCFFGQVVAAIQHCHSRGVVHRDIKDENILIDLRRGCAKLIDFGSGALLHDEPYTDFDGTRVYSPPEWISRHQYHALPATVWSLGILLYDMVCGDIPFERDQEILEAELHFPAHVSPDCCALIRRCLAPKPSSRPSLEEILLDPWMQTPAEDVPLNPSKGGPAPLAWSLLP
Chain of Ribosomal protein S6 kinase alpha-1 (Homo sapiens) (Q15418 whole entry, looked up): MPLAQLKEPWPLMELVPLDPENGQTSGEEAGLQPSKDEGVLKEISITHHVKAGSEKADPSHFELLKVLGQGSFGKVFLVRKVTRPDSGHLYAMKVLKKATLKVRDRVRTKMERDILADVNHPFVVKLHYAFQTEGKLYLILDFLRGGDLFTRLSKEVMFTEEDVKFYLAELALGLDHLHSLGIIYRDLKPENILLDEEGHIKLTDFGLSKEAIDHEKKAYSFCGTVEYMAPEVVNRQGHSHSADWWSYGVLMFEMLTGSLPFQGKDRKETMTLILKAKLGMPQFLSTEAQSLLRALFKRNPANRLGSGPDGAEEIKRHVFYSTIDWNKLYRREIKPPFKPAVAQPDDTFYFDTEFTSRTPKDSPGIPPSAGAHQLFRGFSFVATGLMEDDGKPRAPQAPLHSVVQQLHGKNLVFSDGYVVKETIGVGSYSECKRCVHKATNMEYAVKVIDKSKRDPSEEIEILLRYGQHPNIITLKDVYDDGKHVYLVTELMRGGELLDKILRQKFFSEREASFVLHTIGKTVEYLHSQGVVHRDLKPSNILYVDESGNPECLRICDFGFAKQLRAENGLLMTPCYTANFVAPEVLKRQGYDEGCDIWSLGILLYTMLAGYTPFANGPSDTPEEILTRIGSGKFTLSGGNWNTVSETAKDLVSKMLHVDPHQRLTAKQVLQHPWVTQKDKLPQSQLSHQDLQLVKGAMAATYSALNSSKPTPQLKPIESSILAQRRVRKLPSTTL
Chain of Serine/threonine-protein kinase PLK1 (Homo sapiens) (P53350 whole entry): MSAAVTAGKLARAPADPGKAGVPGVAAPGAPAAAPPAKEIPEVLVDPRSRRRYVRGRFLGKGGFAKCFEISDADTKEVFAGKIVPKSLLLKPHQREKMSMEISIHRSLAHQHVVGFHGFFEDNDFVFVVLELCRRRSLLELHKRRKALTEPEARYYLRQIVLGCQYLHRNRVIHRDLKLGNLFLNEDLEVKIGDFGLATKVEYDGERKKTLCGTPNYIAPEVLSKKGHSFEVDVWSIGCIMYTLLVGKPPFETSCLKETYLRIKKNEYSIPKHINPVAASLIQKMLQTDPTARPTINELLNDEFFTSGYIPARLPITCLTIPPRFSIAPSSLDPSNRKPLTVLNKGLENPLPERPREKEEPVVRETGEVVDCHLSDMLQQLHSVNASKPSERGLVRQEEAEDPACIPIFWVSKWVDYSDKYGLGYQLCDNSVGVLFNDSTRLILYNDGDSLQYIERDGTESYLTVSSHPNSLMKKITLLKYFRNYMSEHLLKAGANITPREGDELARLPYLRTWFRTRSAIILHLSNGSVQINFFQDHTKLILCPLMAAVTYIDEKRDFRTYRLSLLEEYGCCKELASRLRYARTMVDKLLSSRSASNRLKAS
Chain of Dual specificity protein kinase CLK1 (Homo sapiens) (P49759 whole entry, looked up): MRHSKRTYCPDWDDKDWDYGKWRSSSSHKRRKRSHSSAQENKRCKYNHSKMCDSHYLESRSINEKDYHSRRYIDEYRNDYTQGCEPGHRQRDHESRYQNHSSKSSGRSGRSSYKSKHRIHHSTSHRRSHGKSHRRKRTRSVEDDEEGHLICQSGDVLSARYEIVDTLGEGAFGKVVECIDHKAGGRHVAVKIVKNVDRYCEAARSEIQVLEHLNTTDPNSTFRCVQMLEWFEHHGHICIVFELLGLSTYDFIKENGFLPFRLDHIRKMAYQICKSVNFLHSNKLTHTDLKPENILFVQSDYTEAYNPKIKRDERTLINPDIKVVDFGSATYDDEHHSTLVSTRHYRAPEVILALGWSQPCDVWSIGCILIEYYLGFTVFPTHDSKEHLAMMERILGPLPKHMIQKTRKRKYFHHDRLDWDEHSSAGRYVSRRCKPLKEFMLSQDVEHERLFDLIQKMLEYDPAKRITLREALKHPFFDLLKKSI
Chain of Phosphatidylinositol 4-kinase beta (Q9UBF8 whole entry): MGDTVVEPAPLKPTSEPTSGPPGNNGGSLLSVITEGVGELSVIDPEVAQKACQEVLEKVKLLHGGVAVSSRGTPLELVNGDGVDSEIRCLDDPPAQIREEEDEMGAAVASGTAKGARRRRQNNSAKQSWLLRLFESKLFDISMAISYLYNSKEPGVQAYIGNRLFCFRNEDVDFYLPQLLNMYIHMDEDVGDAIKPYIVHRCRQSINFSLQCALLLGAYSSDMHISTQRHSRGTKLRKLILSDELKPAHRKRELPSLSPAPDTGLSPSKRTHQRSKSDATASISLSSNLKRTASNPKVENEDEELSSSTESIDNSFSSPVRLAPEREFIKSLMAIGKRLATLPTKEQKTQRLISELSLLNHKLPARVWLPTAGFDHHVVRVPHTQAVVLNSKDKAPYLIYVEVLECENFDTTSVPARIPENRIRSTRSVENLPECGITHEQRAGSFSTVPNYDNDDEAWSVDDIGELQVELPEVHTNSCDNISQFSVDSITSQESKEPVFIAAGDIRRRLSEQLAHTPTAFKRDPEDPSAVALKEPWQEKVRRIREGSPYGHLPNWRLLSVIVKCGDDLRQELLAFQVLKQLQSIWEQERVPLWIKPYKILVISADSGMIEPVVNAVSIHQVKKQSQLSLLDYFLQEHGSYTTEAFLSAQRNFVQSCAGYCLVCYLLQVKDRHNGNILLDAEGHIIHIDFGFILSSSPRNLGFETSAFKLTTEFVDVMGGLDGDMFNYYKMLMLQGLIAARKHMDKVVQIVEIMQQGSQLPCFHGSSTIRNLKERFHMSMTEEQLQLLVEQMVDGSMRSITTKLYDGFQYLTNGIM

Row | Compound | ΔTm [1] | ΔTm [2] | ΔTm [3] | ΔTm [4] | ΔTm [5] | ΔTm [6] | ΔTm [7] | inhibition [8] | IC50 [9] | IC50 [10] | IC50 [11] | IC50 [12]
1 | Cn1c2c(c3ccccc31)C(C#N)C(C)(C)NC2=O (configuration not stated) | 2.4 °C | 0.4 °C | 1.7 °C | 1 °C | -0.2 °C | 0 °C | 3.2 °C | – | – | – | – | –
2 | Cn1c2c(Cl)c(Cl)ccc2c2cc(N)[nH]c(=O)c21 | 5.9 °C | 3.1 °C | 2.7 °C | 0.4 °C | 3 °C | 4.3 °C | 1.4 °C | – | – | – | – | –
3 | Cn1c2c(Cl)c(Cl)ccc2c2cc[nH]c(=O)c21 | 4.6 °C | 4.6 °C | 3.4 °C | 2.3 °C | 2.9 °C | 3.3 °C | 1.6 °C | – | – | – | – | –
4 | CC(=O)NCC1c2c(n(C)c3c(Cl)c(Cl)ccc23)C(=O)NC1(C)C (racemic) | 2.6 °C | 0.7 °C | 0.3 °C | 0.3 °C | 0.7 °C | 0.5 °C | 0.7 °C | – | – | – | – | –
5 | CC1(C)NC(=O)c2[nH]c3c(Cl)c(Cl)ccc3c2C1C#N (configuration not stated) | 5.3 °C | 1.4 °C | 0.3 °C | 1.1 °C | 2.3 °C | 2.5 °C | 4 °C | – | – | – | – | –
6 | CCC1(CC)NC(=O)c2c(c3ccc(Cl)c(Cl)c3n2C)C1C#N (configuration not stated) | 3.5 °C | 0.5 °C | 0.4 °C | 0.6 °C | 2 °C | 1.2 °C | 0.9 °C | – | – | – | – | –
7 | Cn1c2c(c3ccc(Cl)c(Cl)c31)C(C#N)C1(CCNCC1)NC2=O (racemic) | 7 °C | 1 °C | 5.6 °C | 5.9 °C | 6.5 °C | 1.4 °C | 1.4 °C | – | > 9.1 µM | 2.5 µM | 4.68 µM | 7.7 µM
8 | Cn1c2c(c3ccc(Cl)c(Cl)c31)C(CN)C(C)(C)NC2=O (racemic) | 5.1 °C | 0.4 °C | 1.8 °C | 0.9 °C | 3.2 °C | 0.7 °C | -0.6 °C | – | – | – | – | –
9 | Cn1c2c(Cl)c(Cl)ccc2c2cn[nH]c(=O)c21 | 3.9 °C | 1.7 °C | 3.2 °C | 1.2 °C | 1.6 °C | 1.6 °C | 3.1 °C | – | – | – | – | –
10 | Cn1c2c(c3ccc(Cl)c(Cl)c31)C(C#N)C1(CCN(C(=O)OC(C)(C)C)CC1)NC2=O (racemic) | 0.5 °C | 0 °C | 0.3 °C | 0.3 °C | -0.2 °C | -0.2 °C | 0.5 °C | – | – | – | – | –

More lines, main results first:

Row | ΔTm [1] | ΔTm [2] | ΔTm [3] | ΔTm [4] | ΔTm [5] | ΔTm [6] | ΔTm [7] | inhibition [8] | Compound | IC50 [9] | IC50 [10] | IC50 [11] | IC50 [12]
11 | 4.6 °C | 0.6 °C | 1.1 °C | 0.7 °C | 2.2 °C | 1.3 °C | 0.8 °C | – | Cn1c2c(c3ccc(Cl)c(Cl)c31)C(C#N)C1(CCOCC1)NC2=O (configuration not stated) | – | – | – | –
12 | 4 °C | 0 °C | 2.6 °C | 2.1 °C | 3.9 °C | 0.9 °C | 0.4 °C | – | CCN1CCC2(CC1)NC(=O)c1c(c3ccc(Cl)c(Cl)c3n1C)C2C#N (racemic) | – | – | – | –
13 | 6.4 °C | 1.8 °C | 0.9 °C | 2.2 °C | 3.6 °C | 2.8 °C | 4.9 °C | – | Cn1c2c(c3ccc(Cl)c(Cl)c31)C(C#N)C(C)(C)NC2=O (configuration not stated) | – | – | – | –
14 | 5.4 °C | 0.4 °C | 0 °C | 0.5 °C | 1.4 °C | 2.8 °C | 0.3 °C | – | N#CC1c2c([nH]c3c(Cl)c(Cl)ccc23)C(=O)NC12CCCCC2 (racemic) | – | – | – | –
15 | 4.8 °C | 0.5 °C | 0.1 °C | 0.2 °C | 1.6 °C | 1.2 °C | 1.3 °C | – | Cn1c2c(c3ccc(Cl)c(Cl)c31)C(C#N)C1(CCCC1)NC2=O (configuration not stated) | – | – | – | –
16 | 5.7 °C | 0.5 °C | 3.4 °C | 2.2 °C | 5.2 °C | 0.8 °C | 0.6 °C | inactive | CN1CCC2(CC1)NC(=O)c1c(c3ccc(Cl)c(Cl)c3n1C)C2C#N (racemic) | – | – | – | –
